# Test results published in ChEMBL document CHEMBL4422614 (Eur J Med Chem, 2019).
# Calls of active or inactive are those of the source. The rule behind the calls is not given here.
# How the values were obtained:
# [1] = Antioxidant activity assessed as trolox equivalent of AAPH-induced radical scavenging activity at 10 to 20 uM preincubated for 10 mins followed by AAPH addition measured every minute for 120 mins by ORAC fluorescein assay; assay type: functional
# Outline: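 ORAC values are expressed as trolox equivalents, mean ± SD of three independent experiments.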
# Mus musculus [2] = test: Cognition enhancement activity in amyloid beta (25 to 35 residues) induced C57BL/6J mouse model of Alzheimer's disease assessed as swimming time in effective region at 4 mg/kg/day, ig administered for 26 consecutive days by Morris water maze test (4.3 +/- 1.3 sec); assay type: functional
# Outline: (§1)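 Mice were randomized into 7 groups. All except sham got an ICV injection of Aβ25-35 (3 nmol); sham got the same volume of saline ICV. Dosing was intragastric daily for 26 days, with 0.5% CMC-Na as vehicle for sham and model. Body weight, diarrhea and emesis-like behavior were monitored.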
# Mus musculus [3] = test: Cognition enhancement activity in amyloid beta (25 to 35 residues) induced C57BL/6J mouse model of Alzheimer's disease assessed as swimming path length in virtual platform at 4 mg/kg/day, ig administered for 26 consecutive days by Morris water maze test (10.2 +/- 3.2 cm); assay type: functional; outline: as §1
# Mus musculus [4] = test: (§2) Neuroprotection in amyloid beta (25 to 35 residues) induced C57BL/6J mouse model of Alzheimer's disease assessed as reduction in ratio of apoptotic neuron in DG hippocampus region at 4 mg/kg/day, ig administered for 26 consecutive days by hematoxylin and eosin staining-based light microscopic analysis (reference value: 55.8 +/- 7.2%); assay type: ADME, organism-based; design: scale not given: the % may be the effect or the level left; settings: in vivo, po
# Outline: (§3)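 Hippocampal CA1, CA3 and DG neurons were stained with H&E after the Aβ25-35 ICV model and 26-day intragastric dosing. Denatured cell index = denatured cells/total cells, n = 5. Values are mean ± SD, two-way ANOVA versus model.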
# in vitro = settings: PAMPA
# Mus musculus [5] = test: Cognition enhancement activity in amyloid beta (25 to 35 residues) induced C57BL/6J mouse model of Alzheimer's disease assessed as decrease in escape latancy at 4 mg/kg/day, ig administered for 26 consecutive days by Morris water maze test; assay type: functional, organism-based; outline: as §1
# Mus musculus [6] = test: as §2, with “CA3” for “DG”, “80.2” for “55.8”, “8.6%)” for “7.2%)”; assay type: ADME, organism-based; design: scale not given: the % may be the effect or the level left; settings: in vivo, po; outline: as §3
# Mus musculus [7] = test: as §2, with “CA1” for “DG”, “40.6” for “55.8”, “12.5%)” for “7.2%)”; assay type: ADME, organism-based; design: scale not given: the % may be the effect or the level left; settings: in vivo, po; outline: as §3
# Mus musculus [8] = test: Cognition enhancement activity in amyloid beta (25 to 35 residues) induced C57BL/6J mouse model of Alzheimer's disease assessed as swimming speed at 30 mg/kg/day, ig administered for 26 consecutive days by Morris water maze test (reference value: 15.6 +/- 2.4 cm/sec); assay type: functional; outline: as §1
compound,measurement,setting,value
COc1ccc(C2CNC(=O)C2)cc1OC1CCCC1 (centres undefined) [ROLIPRAM],Activity,[1],0.07 equiv
same,Time,Mus musculus [2],5.7 s
same,Activity,Mus musculus [3],16.5 cm
same,Activity,Mus musculus [4],25.7%
same,"Papp at 10 h, 100 ug/ml",in vitro,18.9 ×10⁻⁶ cm/s
same,Activity,Mus musculus [5],Active
same,Activity,Mus musculus [6],41.1%
same,Activity,Mus musculus [7],33.5%
same,Activity,Mus musculus [8],15.1 cm/s
